SENP7 block: inhibitors of human SENP7 protease | AID 434973 | recombinant SENP7, Z-RLRGG-aminoluciferin luminescence, 40 min | inhibition, % at 5 µM | 330,000 tested, 1.5% active | Q9BQF6;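 active = inhibition above about 50% at the single test dose, limit read from the data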;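 also: plate controls were DMSO with enzyme for no effect and no enzyme buffer wells for full effect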
SENP6 block: inhibitors of human SENP6 protease; Q9GZR1; Recombinant SENP6 catalytic domain, aminoluciferin luminescence; inhibition, % at 10 µM; 330,000 tested, 1.8% active; AID 2599;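 active = inhibition above about 50% at the single tested dose, limit read from the data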;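 also: plate controls were DMSO wells with enzyme for no effect and DMSO wells lacking enzyme for full effect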
Target sequence (Q9GZR1 628-1112 limits assumed): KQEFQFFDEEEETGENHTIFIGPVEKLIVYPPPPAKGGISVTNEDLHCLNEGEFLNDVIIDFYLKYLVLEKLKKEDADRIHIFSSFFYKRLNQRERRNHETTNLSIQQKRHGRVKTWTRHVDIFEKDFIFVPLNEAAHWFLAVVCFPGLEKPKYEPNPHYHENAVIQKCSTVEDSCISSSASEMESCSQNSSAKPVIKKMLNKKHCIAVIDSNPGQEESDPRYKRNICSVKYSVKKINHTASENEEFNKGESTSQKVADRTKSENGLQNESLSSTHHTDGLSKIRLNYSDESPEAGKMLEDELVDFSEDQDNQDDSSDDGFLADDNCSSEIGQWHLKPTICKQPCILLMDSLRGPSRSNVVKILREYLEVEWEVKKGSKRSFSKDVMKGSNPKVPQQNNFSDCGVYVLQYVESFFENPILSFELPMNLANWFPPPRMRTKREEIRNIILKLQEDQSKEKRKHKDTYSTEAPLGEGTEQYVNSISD
Apaf-1 inh: inhibitors of human Apaf-1 apoptosome; O14727; reconstituted apoptosome caspase-3 activity, DEVD-Rh110 fluorescence; inhibition, % at 20 µM; 330,000 tested, 0.71% active; AID 489030; active = inhibition of at least 40% at 20 µM;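 also: plate controls were DMSO wells for no effect and DEVD-CHO caspase inhibitor wells for full effect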
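Material: reconstituted apoptosome with Apaf-1, cytochrome c, caspase-9, procaspase-3, dATP. Technique: Rh110 fluorescence intensity. Buffer or medium: pH 7.5 Hepes buffer with CHAPS, BSA, DTT. Times: 30 min plus 50 min, RT.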
SENP8 block-1: blocks human SENP8 cleavage of Nedd8 substrate | Q96LD8 | recombinant SENP8, Nedd8 substrate fluorescence | inhibition, % at 20 µM | 360,000 tested, 0.64% active; in the data active = inhibition mostly above about 40%, no sharp cut-off; inactive = mostly below about 27%
SENP8 block-2: blocks the human protease SENP8; purified SENP8, Z-RLRGG-aminoluciferin cleavage, luminescence; inhibition, % at 10 µM; 330,000 tested, 1.2% active; in the data active = inhibition above about 50%
UBC13 polyUb: human UBC13 polyubiquitination inhibition | UBC13 polyubiquitin chain formation, TR-FRET | inhibition, % at 20 µM | 330,000 tested, 0.47% active | AID 485273; in the data active = inhibition above about 45%, passing the limit was not always enough
SENP8 confirm: human SENP8 inhibition, confirmed; Recombinant SENP8, Z-RLRGG-aminoluciferin luminescence, 60 min; 6,200 tested, 40% active; shares compounds with SENP7 block; inhibition, % at 12.5 µM; AID 488912;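 active = mean inhibition across replicates above about 50%, limit read from the data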
SENP6 confirm: human SENP6 inhibition, confirmed; shares compounds with SENP7 block; recombinant SENP6, Z-RLRGG-aminoluciferin luminescence; inhibition, % at 12.5 µM; 6,200 tested, 58% active; AID 488915
SENP7 confirm: human SENP7 inhibition, confirmed. recombinant SENP7, Z-RLRGG-aminoluciferin luminescence, 40 min. 6,200 tested, 69% active. inhibition, % at 12.5 µM. shares compounds with SENP7 block
Casp3 SENP sel: inhibits human caspase-3 in SENP selectivity test; inhibition, % at 12.5 µM; purified caspase-3, Z-DEVD-aminoluciferin luminescence, 60 min; shares compounds with SENP7 block; 6,200 tested, 60% active; AID 488918;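 active = mean inhibition above about 50%, limit read from the data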;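 also: plate controls were enzyme with DMSO for no effect and wells without caspase-3 for full effect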
Target sequence (P42574 28-227 limits assumed): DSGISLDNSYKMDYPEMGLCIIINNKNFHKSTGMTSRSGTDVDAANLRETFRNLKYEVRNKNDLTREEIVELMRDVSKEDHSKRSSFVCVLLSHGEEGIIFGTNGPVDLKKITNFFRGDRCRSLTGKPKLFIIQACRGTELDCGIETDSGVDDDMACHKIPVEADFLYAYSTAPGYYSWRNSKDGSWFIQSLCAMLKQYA
SENP luc ctr: luminescence interference (SENP counter-screen); shares compounds with SENP7 block; Pre-incubated SENP8/Z-RLRGG-aminoluciferin, luciferase luminescence interference; inhibition, % at 12.5 µM; 6,200 tested, 39% active; AID 488919;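 active = mean inhibition above about 50% when retested at one dose, limit read from the data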;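 also: plate controls were DMSO wells with completed reaction for no effect and substrate without enzyme for full effect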
* = called active by the depositor; · = no result shown. An excerpt weighted towards active compounds, which were near 3% of everything screened.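 The calls were made as follows, unless noted: active = mean inhibition above about 50% in the one-dose retest (limit read from the data); inactive = the rest.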

SMILES	SENP7 block	SENP6 block	Apaf-1 inh	SENP8 block-1	SENP8 block-2	UBC13 polyUb	SENP8 confirm	SENP6 confirm	SENP7 confirm	Casp3 SENP sel	SENP luc ctr
CCCC(=O)N(c1ccccc1)C1C=CS(=O)(=O)C1 (centres undefined)	2.1	0.0	-21.6	21.4	1.6	5.3	·	·	·	·	·
CCCCn1nnnc1C(c1ccccc1)N1CCN(c2ncc(C(F)(F)F)cc2Cl)CC1 (centres undefined)	·	·	·	7.2	·	·	·	·	·	·	·
C/C(=N\Nc1ccc([N+](=O)[O-])cc1)c1ccco1	69.8*	74.3*	-4.4	-20.4	57.9*	-96.7	26.7	50.6*	83.5*	45.8	15.6
O=C(OCc1csc(-c2ccccc2)n1)c1cccs1	96.3*	95.5*	11.4	20.0	91.5*	7.0	96.7*	97.4*	101.3*	91.4*	90.3*
COc1ccccc1C(=O)O/N=C(\N)c1ccccn1	8.7	52.5*	-9.9	15.1	37.9	-5.5	41.2	29.6	57.9*	74.5*	54.4*
N#Cc1c(C(F)(F)F)cc(-c2ccc(F)cc2)[nH]c1=O	-7.8	23.6	6.9	-391.5	8.2	3.3	·	·	·	·	·
Cn1cc(-c2nnc(-c3ccccc3)o2)c2ccccc21	68.3*	-35.8	20.0	-338.6	46.9	22.5	14.8	12.4	15.4	17.9	6.2
COc1ccc2oc3ccc(OC)cc3c(=O)c2c1	89.3*	31.5	12.2	-270.5	62.1*	11.5	19.6	53.3*	69.5*	45.8	16.7
C(=N\Nc1nc2ccccc2s1)/c1ccccn1	99.9*	97.2*	3.7	·	96.7*	-19.8	99.9*	100.9*	103.9*	99.3*	40.5
CCc1nc2c(OCc3ccc(OC(F)F)cc3)cccn2c1N(C)C(=O)c1ccc(OC)cc1	·	·	·	11.6	·	·	·	·	·	·	·
COc1ccc(-c2nc3c4ccccc4ccn3c2Cc2cccc(F)c2)cc1OC	·	·	·	-375.7	·	·	·	·	·	·	·
O=C(Nc1ccccc1)Nc1cccc2nsnc12	95.2*	94.6*	8.9	-73.3	90.6*	-9.0	95.9*	96.3*	100.4*	92.2*	89.5*
CCCCn1nnnc1C(c1ccccc1OC(F)(F)F)N1CCN(C/C=C/c2ccccc2)CC1 (centres undefined)	·	·	·	7.4	·	·	·	·	·	·	·
COc1ccc(-c2nnc(-c3ccc(OCC(C)C)cc3)o2)cc1	5.2	6.7	18.8	-253.2	2.9	1.6	·	·	·	·	·
FC(F)(F)c1cc(Cl)c2nc(-c3ccccc3)c(Cc3cccc(Cl)c3)n2c1	·	·	·	-203.5	·	·	·	·	·	·	·
Fc1ccc(CSc2nc3ccccc3[nH]2)cc1	7.2	82.9*	-10.4	7.4	71.0*	-1.8	82.6*	78.7*	93.9*	74.2*	78.7*
Clc1ccccc1Nc1nnc(-c2ccncc2)s1	100.3*	97.8*	3.7	-398.8	96.2*	2.6	98.2*	99.0*	101.9*	97.4*	33.7
N/C(=N\OC(=O)c1ccco1)c1cccc(Br)c1	74.4*	78.3*	-4.0	18.8	52.2*	12.9	70.0*	67.6*	90.0*	75.9*	67.2*
CCCN1C(=O)/C(=C2/C=Cc3ccccc3N2CC)SC1=S	1.1	0.7	17.6	28.3	-5.0	-298.9	·	·	·	·	·
Cc1noc(C)c1C(=O)Nc1ccc2ccccc2c1	8.0	-0.3	4.6	-1.4	-4.6	-15.1	·	·	·	·	·
COc1cc(/C=C2/C(=O)NN(c3cccc(Cl)c3)C2=O)cc(OC)c1O	0.0	2.4	-0.4	31.8	-2.1	-305.2	·	·	·	·	·
O=C(CSc1nc2ccccc2[nH]1)Nc1ccccc1F	-1.8	4.8	-5.4	3.7	1.7	6.6	·	·	·	·	·
CC1C(=O)NN=C1C(=O)N/N=C\c1ccc(O)cc1O (centres undefined)	74.7*	71.0*	-9.8	8.1	60.8*	16.0	68.5*	64.7*	87.0*	88.9*	24.4
CCN1C(=O)c2cccc3c(S(=O)(=O)Nc4ncccc4C)ccc1c23	64.4*	4.9	0.8	-299.5	-4.7	2.1	-23.9	-14.7	-12.6	-10.6	-6.1
CCNc1c([N+](=O)[O-])c(=O)oc2ccccc12	5.0	-28.6	-1.2	10.1	9.7	-0.4	·	·	·	·	·
SMILES	SENP7 block	SENP6 block	Apaf-1 inh	SENP8 block-1	SENP8 block-2	UBC13 polyUb	SENP8 confirm	SENP6 confirm	SENP7 confirm	Casp3 SENP sel	SENP luc ctr
Cc1ccc(-c2cnc3c(Cl)c(C)nn3c2)cc1	93.6*	65.4*	5.8	4.1	68.2*	-5.4	68.6*	70.4*	74.9*	80.1*	45.3
Cc1cc2ncn(S(=O)(=O)c3ccc(S(N)(=O)=O)cc3)c2cc1C	·	·	·	4.6	·	·	·	·	·	·	·
O=C(Nc1cccc(O)c1)c1cc(-c2ccc3c(c2)OCO3)on1	100.8*	95.6*	-0.3	-11.9	89.5*	5.6	14.8	95.1*	36.3	76.8*	1.5
c1ccc2[nH]c(-c3ccncc3)nc2c1	7.1	12.8	1.3	-363.0	1.1	8.7	·	·	·	·	·
C(=N\Nc1ccc2ccccc2n1)/c1ccc2c(c1)OCCO2	-3.6	78.4*	-3.2	-392.9	84.3*	8.0	97.9*	100.5*	103.9*	97.5*	84.6*
O=C(O)c1nccnc1C(=O)Nc1ccc(Cl)cn1	1.7	96.7*	6.6	11.1	11.1	-0.5	-9.4	-7.1	-5.8	5.5	4.9
COc1ccc(/C=C/C(=O)Nc2cccnc2Cl)cc1	91.5*	89.2*	5.8	-17.0	88.9*	-13.6	8.0	92.2*	100.7*	94.6*	61.9*
COc1ccc(C(=O)CCc2ccccc2)c(O)c1	5.0	17.9	5.7	1.3	5.2	4.4	·	·	·	·	·
Cc1ccc(-c2noc(C3CCCCC3)n2)cc1	15.4	14.1	16.2	3.5	19.9	-1.9	·	·	·	·	·
CCOC(=O)c1sc(NC(=O)c2ccc(OC)cc2)nc1C	49.7	-2.0	-1.1	-63.3	3.9	4.8	·	·	·	·	·
CS(=O)(=O)N1N=C(c2ccc(Br)cc2)CC1c1cccs1 (centres undefined)	33.6	61.2*	4.0	25.4	39.8	10.6	8.4	9.1	83.2*	55.5*	5.5

Compound activity: PubChem, Sanford-Burnham Center for Chemical Genomics
